CHT allo act: allosteric activators of human choline transporter CHT; Q9GZV3; CHT-expressing cells, membrane potential dye, choline EC20; active compounds read high; LV-AA mutant CHT in HEK293 cells; B-score at 10 µM; 0.49% of 310,000 active;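 active = initial fluorescence not abnormally high and integrated response B-score, plate-corrected, over 3 SD above library mean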
Target sequence (Q9GZV3 whole entry, looked up): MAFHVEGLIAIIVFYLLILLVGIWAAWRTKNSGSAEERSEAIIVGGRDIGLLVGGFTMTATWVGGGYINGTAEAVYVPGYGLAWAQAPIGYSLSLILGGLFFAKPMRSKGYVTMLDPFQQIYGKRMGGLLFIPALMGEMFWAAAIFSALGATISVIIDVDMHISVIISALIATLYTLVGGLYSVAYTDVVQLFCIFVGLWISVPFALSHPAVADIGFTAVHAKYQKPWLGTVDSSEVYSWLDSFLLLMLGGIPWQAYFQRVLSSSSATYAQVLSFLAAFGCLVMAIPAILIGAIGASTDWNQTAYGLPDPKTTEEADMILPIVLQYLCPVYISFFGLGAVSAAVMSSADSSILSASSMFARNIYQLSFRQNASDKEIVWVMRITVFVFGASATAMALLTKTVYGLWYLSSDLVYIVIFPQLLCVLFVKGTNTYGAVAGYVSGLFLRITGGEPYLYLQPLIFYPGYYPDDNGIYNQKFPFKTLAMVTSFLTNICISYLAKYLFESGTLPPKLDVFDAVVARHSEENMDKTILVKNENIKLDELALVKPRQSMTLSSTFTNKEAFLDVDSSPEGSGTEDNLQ
PolyA inhibitor: blocks polyadenylation in yeast reporter cells; activity score, % at 12 µM; S. cerevisiae SKY197-pL101 polyadenylation reporter, beta-gal luminescence; efflux-impaired pdr1/pdr3 knockout yeast; score 100 = 6 SD above DMSO; 0.02% of 300,000 active;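 active = lowest replicate activity score at least 50, where 100 means six control SD above control mean; inconclusive = lowest score under 50 but half or more replicates reach 50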;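 also: yeast exposed to compound for 9 h at 30 °C; higher score means more reporter readthrough which indicates perturbed polyadenylation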
T cruzi repl: T. cruzi replication inhibition | T. cruzi beta-gal in NIH3T3, luminescence, 90 h | inhibition, % (concentration not given with the values) | 1.4% of 300,000 active | AID 1885;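 active = mean inhibition across valid replicates above about 55%, limit read from the data; inconclusive = mean below that limit but half or more replicates reach it; inactive = mean below it, under half of replicates reach it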;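 also: signal also drops with host cell toxicity which is not excluded here; higher percent means less beta-gal luminescence so fewer parasites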
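compound dosing = single 50 nL compound addition per well in DMSO | material = NIH/3T3 host cells with β-galactosidase reporter T. cruzi | input = 5,000 host fibroblasts per well | timing = ≥90 h infection period, 3 h prior cell attachment | read-out basis = percent inhibition of parasite-derived β-gal signal | detection = GalScreen β-gal luminescence, detergent lysis, 60 min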
CHT block: inhibitors of human choline transporter CHT; CHT-expressing cells, membrane potential dye, choline response; active compounds read low; B-score at 10 µM; 0.86% of 310,000 active;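 active = B-score over 3 SD under the library average, and starting fluorescence ratio not unusually high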;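 also: choline stimulus applied at its EC90 after an EC20 pre-addition; B-score computed on integrated fluorescence ratio after choline addition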
CHT inh conf: confirmation of human choline transporter CHT inhibitors; 70% of 2,400 active; CHT activity remaining % of control (active compounds read low), % at 10 µM; AID 493221; shares compounds with CHT block; CHT-expressing cells, choline membrane potential dye; LV-to-AA substituted CHT, HEK293 cells;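 active = choline transporter activity left, mean of duplicates at 10 µM, below buffer-only control mean minus 3 SD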;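 also: depolarization triggered by choline at its EC90 following an EC20 pre-addition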
HEK293 CHT ctr: CHT inhibitor counter-screen hit in parental HEK293 cells; shares compounds with CHT block; membrane potential dye, choline response; active = decrease or increase beyond buffer ±3SD; membrane potential ratio readout (active if shifted either direction beyond buffer ±3SD; no single direction) at 10 µM; 4% of 2,400 active; AID 493222;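 also: parental cells lack the transporter so any hit is non-specific; ratio is peak minus trough fluorescence over baseline after EC90 choline challenge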
Of the large screens only hits and unclear results are named; the others gave an inactive call (follow-up assays come after a bar, where shown). Compounds with a hit are over-represented: about 2.6% of the library has one in this group of screens.

CCCCCCCCN1[C@@H](CC(=O)O)c2ccc(C(F)(F)F)cc2S1(=O)=O	CHT block -6.1 | CHT inh conf 64.7% | HEK293 CHT ctr inactive
Cc1nn(C(C)C(=O)NC(C)CCc2ccccc2)c(=O)c2cc3occc3n12 (stereo not given)	CHT block -6.9 | CHT inh conf 55% | HEK293 CHT ctr inactive
CCCn1nc2cc(C(=O)NCc3ccc(C)cc3)ccc2c1OCC	CHT block -5.57 | CHT inh conf 55.8% | HEK293 CHT ctr inactive
CCCCC(C(=O)NC(C)(C)C)N(Cc1ccccc1Cl)C(=O)c1snc(C(N)=O)c1N (stereo not given)	none (no result: CHT allo act, CHT block)
CCn1c(=O)cc(OCC(=O)NCCCN2CCC(C)CC2)c2ccccc21	none
CCOc1cc(Br)ccc1S(=O)(=O)NCc1ccccc1	CHT block -6.26 | CHT inh conf inactive | HEK293 CHT ctr inactive
O=C(NC1CCCCC1)c1ccc(-c2ccccc2)cc1	none
Cc1ccc(NC(=O)c2ccccc2NS(=O)(=O)c2ccc(Cl)s2)cc1S(=O)(=O)N1CCOCC1	CHT block -11 | CHT inh conf 40% | HEK293 CHT ctr inactive
Cc1ccc2nsnc2c1S(=O)(=O)N1CCN(CCc2ccccc2)CC1	CHT block -11 | CHT inh conf 41% | HEK293 CHT ctr inactive
NC(=O)Nc1ccc(C(=O)OCC(=O)Nc2ccc(Cl)cn2)cc1	none
CC1(C)c2[nH]c3ccccc3c2C[C@@H]2C(=O)N(Cc3ccccc3)C(=O)N21	CHT block -6.2 | CHT inh conf 57% | HEK293 CHT ctr inactive
Cc1ccc(-c2nc(NC(=O)c3nn(C)cc3[N+](=O)[O-])sc2C)cc1	none
CC(C)N(C(=O)COC(=O)c1ccccc1C(=O)c1ccc(Cl)c([N+](=O)[O-])c1)C(C)C	none
COc1ccccc1C(c1nnnn1Cc1ccccc1)N1CCN(C2CCCC2)CC1 (stereo not given)	none
Cc1ccccc1C(=O)NNC(=S)NC(=O)c1ccc(Cl)cc1Cl	CHT block -9.3 | CHT inh conf 45% | HEK293 CHT ctr inactive
O=C(c1ccc2c(c1)OCO2)C1CCCN(Cc2ccccc2OC(F)F)C1 (stereo not given)	none
CC(C)C[C@H](NC(=O)N1CCn2c1nc1ccccc12)C(=O)NCC1CCCO1 (stereo not given in full)	none
COc1ccc(OC)c(S(=O)(=O)NC2CC(=O)N(c3ccc(C)c(C)c3)C2)c1 (stereo not given)	none
O=C(NCCCN1CCOCC1)C1Cc2c(ccc3ccccc23)O1 (stereo not given)	none
Cc1nnc(C)c2c(C)n(-c3ccc(Cl)c(N)c3)c(C)c12	none
CCN1CCN(c2ccc(S(=O)(=O)N3CCCCC3)cc2NC(=O)c2cccc(OC(F)F)c2)CC1	none
O=C(Nc1ccnn1C1CCN(C/C=C/c2ccccc2)CC1)c1cccc(F)c1	none
COc1ccc2oc(C(=O)NCCN3CCOCC3)c(C)c2c1OC	none
O=C(CCl)N=c1sccn1Cc1cccc2ccccc12	none (no result: CHT allo act, CHT block)
O=C(CCc1ccc(O)cc1)c1c(O)cc(O)cc1O[C@@H]1O[C@H](CO)[C@@H](O)[C@H](O)[C@H]1O	none
COc1ccccc1NC(=O)C1CCCN(c2nc(C)cc(C)n2)C1 (stereo not given)	CHT block -5.7 | CHT inh conf inactive | HEK293 CHT ctr inactive
COc1cc(C)c(Br)cc1S(=O)(=O)N1CCCC1	CHT block -5.08 | CHT inh conf inactive | HEK293 CHT ctr inactive
O=C(O)CSc1cc(C(=O)c2cc(F)ccc2O)cn2c(=O)c3c(-c4ccccc4)csc3nc12	CHT block -7 | CHT inh conf 26% | HEK293 CHT ctr inactive
COc1ccc(NC(=O)CN2C(=O)NC(C)(c3ccc(C)cc3)C2=O)c([N+](=O)[O-])c1 (stereo not given)	none
Cc1ccc(CNC(=O)CCC2CCCN(Cc3cccc4c3OCO4)C2)o1 (stereo not given)	none
COc1ccc(OCc2nnc(SCC(=O)Nc3nnc(C4CC4)s3)n2C)cc1	none
O=C1NC(=O)/C(=C\c2ccc(Br)o2)S1	T cruzi repl 69, CHT block -5.7 | CHT inh conf inactive | HEK293 CHT ctr inactive
Cn1c(=O)[nH]c(=O)c2c1nc(N1CCCCC1)n2CCCSc1nnnn1-c1ccccc1	none
COc1ccc(C)cc1NC(=O)c1ccccc1NS(=O)(=O)c1ccc(Cl)s1	CHT block -7.5 | CHT inh conf 15% | HEK293 CHT ctr inactive
Cc1ccc(O)c(N=Cc2cc(Cc3ccccc3)cc([N+](=O)[O-])c2O)c1	none (no result: CHT allo act, CHT block)
O=C(NNC(=S)NC(=O)C12CC3CC(CC(C3)C1)C2)c1ccncc1	CHT block -9.6 | CHT inh conf 53% | HEK293 CHT ctr inactive
Cc1ccc(S(=O)(=O)N(C)c2ccccc2C(=O)Nc2c(F)cccc2F)cc1	none
Cc1noc(C)c1COC(=O)c1ccc(F)c(S(=O)(=O)N2CCCCC2)c1	CHT block -5 | CHT inh conf 69% | HEK293 CHT ctr inactive
CCC(OC(=O)CN1C(=O)C(=O)c2ccccc21)C(=O)Nc1ccccc1OC (stereo not given)	none (no result: CHT allo act, CHT block)
O=C(CSc1nnc(-c2ccncc2)n1Cc1ccco1)c1ccc(Cl)cc1	CHT block -5.8 | CHT inh conf 70% | HEK293 CHT ctr inactive
Cc1ccccc1OCCC(=O)OCC(=O)c1c(N)n(CC(C)C)c(=O)n(C)c1=O	CHT block -6.6 | CHT inh conf 58% | HEK293 CHT ctr inactive
NC(=O)c1sc(-c2ccsc2)cc1NS(=O)(=O)c1ccc(C(F)(F)F)cc1	CHT block -6.9 | CHT inh conf inactive | HEK293 CHT ctr inactive
S=c1[nH]nc(-c2ccccn2)n1/N=C/c1cccc(Cl)c1	CHT block -5.7 | CHT inh conf inactive | HEK293 CHT ctr inactive
COc1ccccc1NS(=O)(=O)c1cccc(NC(=O)c2sc3ccccc3c2Cl)c1	T cruzi repl 78
c1ccc(Sc2ncnc3ccccc23)cc1	CHT block -5 | CHT inh conf inactive | HEK293 CHT ctr inactive
COC1CCN(C(=O)C2CCC(=O)N(CCc3cccc(F)c3)C2)CC1 (stereo not given)	none
COc1cc(C(=O)Nc2ccc(N3CCCS3(=O)=O)cc2)c([N+](=O)[O-])cc1OC	none
CC(C)=CCc1c(O)cc2oc3c(CC=C(C)C)c(O)c(O)c(CC=C(C)C)c3c(=O)c2c1O	CHT block -6.5 | CHT inh conf inactive | HEK293 CHT ctr inactive
CN1CCCC(OC(=O)c2ccc(S(=O)(=O)N(C)C)cc2)C1 (stereo not given)	none
Nc1ncnc2c1ncn2[C@@H]1O[C@H](CO)[C@@H](O)[C@H]1O	CHT block -6 | CHT inh conf 30% | HEK293 CHT ctr inactive
Cc1ccc(/C=N/Nc2nncc(-c3ccccc3)n2)o1	none
O=C(Nc1ccccc1Br)C1CCCN1S(=O)(=O)c1cccc2nsnc12 (stereo not given)	CHT block -7.9 | CHT inh conf 23% | HEK293 CHT ctr inactive
Cc1ccc(N2C(=O)N(CC(=O)Nc3cc(Cl)ccc3C)C(=O)C2C)cc1 (stereo not given)	none
